# Test results: ChEMBL document CHEMBL2346555, “Efficacious cyclic N-acyl O-amino phenol duocarmycin prodrugs” (J Med Chem, 2013)
# Active and inactive are the calls of the source. The calls are words filed in the database; no cut-off is given here.
# What was measured:
# [1] = Hypoxic cytotoxicity ratio of IC50 for human PC3MM2 cell under aerobic condition to IC50 for human PC3MM2 cells under hypoxic condition; assay type: functional
# [2] = Half life in human plasma
# [3] = Half life of the compound in HCl/EtOAc at 23 degC; assay type: physicochemical
# L1210 [4] = assay: Cytotoxicity against mouse L1210 cells assessed as growth inhibition after 72 hrs by phosphatase assay; assay type: functional, cell-based
# Summary of the method: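 L1210 mouse leukemia cells were seeded at 30,000 cells/mL in DMEM with 10% FBS and grown 24 h at 37 °C, 5% CO2. DMSO dilutions were then added at six concentrations between 0–100 or 0–1000 nM, in duplicate, for 72 h. Read-out: phosphatase substrate in 0.1 M NaOAc pH 5.5 with 0.1% Triton X-100, 5 min at 37 °C, stopped with NaOH, A405. IC50 is the average of ≥4 determinations.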
# L1210 [5] = assay: Antitumor activity against mouse L1210 cells allografted in B6D2F1 mouse assessed as mean survival period at 200 ug/kg, ip tid administered on day 1 to 9 measured after 366 days relative to vehicle-treated control; assay type: functional
# Summary of the method: (§1)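 L1210 cells (1 × 10^6) injected i.p. into B6D2F1 mice on day 0; 10 mice per group, randomized to vehicle or treatment. Dosing in 100% DMSO i.p. on days 1, 5 and 9 at 60–2500 μg/kg/inj. Animals were monitored daily and weighed twice weekly, with follow-up extended to 366 days. T/C = total survival days of the treated group ÷ total survival days of the control group × 100.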
# A549 [6] = assay: Cytotoxicity against human A549 cells assessed as growth inhibition under aerobic condition after 72 hrs by SRB assay; assay type: functional, cell-based; conditions: A549, 72 h
# Summary of the method: (§2)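 Before the assay, A549 and PC3/MM2 cells were adapted for one week under hypoxia (37 °C, 5% CO2, 0.5% O2), subcultured twice; viability was checked by trypan blue. Cells were plated, held 24 h aerobic (37 °C, 5% CO2) or hypoxic, then exposed 72 h to 10 concentrations. SRB read-out per NCI DTP. Growth = [(Ti − Tz)/(C − Tz)] × 100%. IC50 by sigmoidal nonlinear regression, n = 3 independent experiments.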
# [7] = Cytotoxicity against human PC3MM2 cells assessed as growth inhibition under aerobic condition after 72 hrs by SRB assay; assay type: functional, cell-based; conditions: PC3MM2, 72 h; summary of the method: as §2
# [8] = Half life in mouse plasma
# [9] = Fraction unbound in human plasma; assay type: ADME, cell-free
# [10] = Stability of the compound in Mo(CO)6, MeCN/H2O after 3 hrs; assay type: physicochemical
# L1210 [11] = assay: Antitumor activity against mouse L1210 cells allografted in B6D2F1 mouse assessed as mean survival period at 2500 ug/kg, ip tid administered on day 1 to 9 measured after 366 days relative to vehicle-treated control; assay type: functional; summary of the method: as §1
# [12] = Stability of the compound in H2, Pd/C, MeOH, at 23 degC after 1 hr; assay type: physicochemical
# A549 [13] = assay: Cytotoxicity against human A549 cells assessed as growth inhibition under hypoxic condition after 72 hrs by SRB assay; assay type: functional, cell-based; conditions: A549, 72 h; summary of the method: as §2
# Neurospora discreta [14] = assay: Induction of Neurospora discreta w794 [5-32P]-DNA alkylation thermal-induced strand cleavage at 1 x 10^-2 M incubated for 48 hrs at 23 degC followed by thermolysis at 100 degC measured after 30 mins by PAGE/autoradiographic analysis
# [15] = Half life of the compound in phosphate buffer at pH 7
# L1210 [16] = assay: Antitumor activity against mouse L1210 cells allografted in B6D2F1 mouse assessed as mean survival period at 60 ug/kg, ip tid administered on day 1 to 9 measured after 366 days relative to vehicle-treated control; assay type: functional; summary of the method: as §1
# A549 [17] = assay: Hypoxic cytotoxicity ratio of IC50 for human A549 cell under aerobic condition to IC50 for human A549 cells under hypoxic condition; assay type: functional
# L1210 [18] = assay: Antitumor activity against mouse L1210 cells allografted in B6D2F1 mouse assessed as mean survival period at 500 ug/kg, ip tid administered on day 1 to 9 measured after 366 days relative to vehicle-treated control; assay type: functional; summary of the method: as §1
# Mus musculus [19] = assay: Toxicity in B6D2F1 mouse allografted with mouse L1210 cells assessed as mortality at 60 ug/kg, ip tid administered on day 1 to 9 measured after 366 days; assay type: organism-based; conditions: in vivo, 0.06 mg/kg, 8784 h
# Summary of the method: (§3)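 Syngeneic L1210 cells (1 × 10^6) were given i.p. to B6D2F1 mice on day 0; 10 per group. Compound in 100% DMSO was injected i.p. on days 1, 5 and 9. Animals were monitored daily and weighed twice weekly, with the study extended to 366 days. Deaths from drug toxicity were recorded.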
# L1210 [20] = assay: Antitumor activity against mouse L1210 cells allografted in B6D2F1 mouse assessed as mean survival period at 1000 ug/kg, ip tid administered on day 1 to 9 measured after 366 days relative to vehicle-treated control; assay type: functional; summary of the method: as §1
# [21] = Cytotoxicity against human PC3MM2 cells assessed as growth inhibition under hypoxic condition after 72 hrs by SRB assay; assay type: functional, cell-based; conditions: PC3MM2, 72 h; summary of the method: as §2
# Neurospora discreta [22] = assay: Induction of Neurospora discreta w794 [5-32P]-DNA alkylation assessed as thermal-induced strand cleavage at 1 x 10^-3 M incubated for 2 hrs at 23 degC followed by thermolysis at 100 degC for 30 mins measured after 12 to 48 hrs by PAGE/autoradiographic analysis in presence of L-glutathione; conditions: in the assay text read “1 x 10^-5 M” for “1 x 10^-3 M”
# Summary of the method: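 Agent first held with 1 M L-glutathione at 37 °C for 12 or 48 h to cause reductive activation. It was then incubated with 5′-32P-labelled w794 DNA at 23 °C for 2 h, and unbound agent was removed by EtOH precipitation. Thermolysis followed at 100 °C for 30 min, then 8% denaturing PAGE and autoradiography against Sanger sequencing lanes.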
# Neurospora discreta [23] = assay: Induction of Neurospora discreta w794 [5-32P]-DNA alkylation assessed as thermal-induced strand cleavage at 1 x 10^-3 M incubated for 2 hrs at 23 degC followed by thermolysis at 100 degC for 30 mins measured after 12 to 24 hrs by PAGE/autoradiographic analysis in absence of L-glutathione
# Summary of the method: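 Agent incubated with 5′-32P-labelled w794 DNA at 23 °C for 2 h; unbound agent removed by EtOH precipitation. Thermolysis at 100 °C for 30 min induced strand cleavage at alkylation sites. Read-out by 8% denaturing PAGE and autoradiography, alongside Sanger G, C, A and T sequencing lanes and untreated control DNA. No glutathione present.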
# Neurospora discreta [24] = assay: Induction of Neurospora discreta w794 [5-32P]-DNA alkylation assessed as thermal-induced strand cleavage at 1 x 10^-3M incubated for 48 hrs at 23 degC followed by thermolysis at 100 degC for 30 mins measured after 12 to 48 hrs by PAGE/autoradiographic analysis in presence of L-glutathione
# Neurospora discreta [25] = assay: Induction of Neurospora discreta w794 [5-32P]-DNA alkylation assessed as thermal-induced strand cleavage at 1 x 10^-5 M to 1 X 10^-4 M incubated for 48 hrs at 23 degC followed by thermolysis at 100 degC measured after 30 mins by PAGE/autoradiographic analysis
# L1210 [26] = assay: Antitumor activity against mouse L1210 cells allografted in B6D2F1 mouse assessed as mean survival period at 250 ug/kg, ip tid administered on day 1 to 9 measured after 366 days relative to vehicle-treated control; assay type: functional; summary of the method: as §1
# Mus musculus [27] = assay: Toxicity in B6D2F1 mouse allografted with mouse L1210 cells assessed as mortality at 100 to 250 ug/kg, ip tid administered on day 1 to 9 measured after 366 days; assay type: organism-based; conditions: in vivo, 8784 h; summary of the method: as §3
# L1210 [28] = assay: Antitumor activity against mouse L1210 cells allografted in B6D2F1 mouse assessed as mean survival period at 100 ug/kg, ip tid administered on day 1 to 9 measured after 366 days relative to vehicle-treated control; assay type: functional; summary of the method: as §1
# [29] = Fraction unbound in mouse plasma; assay type: ADME, cell-free
# Neurospora discreta [30] = assay: Induction of Neurospora discreta w794 [5-32P]-DNA alkylation assessed as thermal-induced strand cleavage at 1 x 10^-5 M incubated for 2 hrs at 23 degC followed by thermolysis at 100 degC measured after 30 mins by PAGE/autoradiographic analysis in absence of L-glutathione
# Summary of the method: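 Labeled DNA was incubated with agent for 2 h at 23 °C. Unbound agent was removed by EtOH precipitation, then thermolysis for 30 min at 100 °C, 8% denaturing PAGE and autoradiography, with Sanger G, C, A, T lanes as markers. In the glutathione arm, agent at 1 × 10−5 M was first held at 37 °C with 1 M L-glutathione for 12 or 48 h.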
# Neurospora discreta [31] = assay: Induction of Neurospora discreta w794 [5-32P]-DNA alkylation assessed as thermal-induced strand cleavage at 1 x 10^-5 M incubated for 2 hrs at 23 degC followed by thermolysis at 100 degC for 30 mins measured after 12 to 24 hrs by PAGE/autoradiographic analysis in presence of L-glutathione
compound,measurement,setting,value
CN1Oc2cc3c(c4cccc(c24)C1=O)[C@H](CCl)CN3C(=O)c1cc2cc(NC(=O)c3cc4ccccc4[nH]3)ccc2[nH]1,Ratio IC50,[1],10
same,half-life,[2],> 168 h
same,half-life,[3],> 72 h
same,IC50,"L1210 [4]; Mus musculus, L1210, 72 h",0.99 nM
same,T/C,L1210 [5],>386
same,IC50,A549 [6],25 nM
same,IC50,[7],350 nM
same,half-life,[8],> 48 h
same,fraction unbound,[9],< 0.05
same,Stability,[10],Unstable
same,T/C,L1210 [11],>1500
same,Stability,[12],Unstable
same,IC50,A549 [13],5 nM
same,Activity,Neurospora discreta [14],inactive
same,half-life,[15],> 672 h
same,T/C,L1210 [16],159
same,Ratio IC50,A549 [17],5
same,T/C,L1210 [18],>1142
same,Activity,Mus musculus [19],Toxic
same,T/C,L1210 [20],>1130
same,IC50,[21],35 nM
CC(C)(C)OC(=O)NOc1cc2c(c3ccccc13)[C@H](CCl)CN2C(=O)c1cc2cc(NC(=O)c3cc4ccccc4[nH]3)ccc2[nH]1,Activity,Neurospora discreta [22],Active
same,Activity,Neurospora discreta [23],inactive
CN1Oc2cc3c(c4cccc(c24)C1=O)[C@@H](CCl)CN3C(=O)OC(C)(C)C,IC50,"L1210 [4]; Mus musculus, L1210, 72 h",> 1000 nM
O=C(Nc1ccc2[nH]c(C(=O)N3CC(CCl)c4c3cc(O)c3ccccc43)cc2c1)c1cc2ccccc2[nH]1 (stereo not given),IC50,"L1210 [4]; Mus musculus, L1210, 72 h",0.9 nM
CNC(=O)c1cccc2c3c(cc(O)c12)N(C(=O)c1cc2cc(NC(=O)c4cc5ccccc5[nH]4)ccc2[nH]1)CC3CCl (racemic),IC50,"L1210 [4]; Mus musculus, L1210, 72 h",0.073 nM
same,Activity,Neurospora discreta [24],Active
O=C(Nc1ccc2[nH]c(C(=O)N3C[C@@H](CCl)c4c3cc(O)c3ccccc43)cc2c1)c1cc2ccccc2[nH]1 [SECO-CBI-INDOLE],Activity,Neurospora discreta [25],Active
same,T/C,L1210 [26],21
same,Activity,Mus musculus [27],Toxic
same,T/C,L1210 [16],>284
same,T/C,L1210 [18],17
same,T/C,L1210 [28],36
O=C(Nc1ccc2[nH]c(C(=O)N3C[C@@H](CCl)c4c3cc3c5c(cccc45)C(=O)NO3)cc2c1)c1cc2ccccc2[nH]1,IC50,"L1210 [4]; Mus musculus, L1210, 72 h",0.3 nM
same,half-life,[8],> 48 h
same,fraction unbound,[29],< 0.05
same,Activity,Neurospora discreta [30],inactive
same,Activity,Neurospora discreta [31],Active
CN1Oc2cc3c(c4cccc(c24)C1=O)[C@@H](CCl)CN3C(=O)c1cc2cc(NC(=O)c3cc4ccccc4[nH]3)ccc2[nH]1,IC50,"L1210 [4]; Mus musculus, L1210, 72 h",740 nM
COc1c(O)c2c(c3cc(C(=O)N4CCc5c4c(O)c(OC)c4[nH]c(C(=O)N6CC7CC78C6=CC(=O)c6[nH]cc(C)c68)cc54)[nH]c13)CCN2C(N)=O (stereo not given) [CC-1065],IC50,"L1210 [4]; Mus musculus, L1210, 72 h",0.02 nM
COC(=O)c1cc2c([nH]1)C(=O)C=C1N(C(=O)c3cc4cc(OC)c(OC)c(OC)c4[nH]3)CC3CC123 (stereo not given) [DUOCARMYCIN SA],IC50,"L1210 [4]; Mus musculus, L1210, 72 h",0.1 nM
CC(C)(C)OC(=O)N1C[C@H](CCl)c2c1cc1c3c(cccc23)C(=O)NO1,IC50,"L1210 [4]; Mus musculus, L1210, 72 h",> 1000 nM
CC(C)(C)OC(=O)N1C[C@H]2C[C@@]23C1=CC(=O)c1ccccc13,IC50,L1210 [4]; l1210,900 nM
O=C1Nc2cccc3c4c(cc(c23)O1)N(C(=O)c1cc2cc(NC(=O)c3cc5ccccc5[nH]3)ccc2[nH]1)C[C@H]4CCl,Ratio IC50,[1],1.9
same,IC50,A549 [6],90 nM
same,IC50,[7],320 nM
same,IC50,A549 [13],90 nM
same,Ratio IC50,A549 [17],1
same,IC50,[21],170 nM
O=C(Nc1ccc2[nH]c(C(=O)N3C[C@H](CCl)c4c3cc3c5c(cccc45)C(=O)NO3)cc2c1)c1cc2ccccc2[nH]1,IC50,"L1210 [4]; Mus musculus, L1210, 72 h",65 nM
